Shown are actives, neighbours in structure and some others; about 2.3% of the full set was active somewhere.
PAFAH2 inh – PAFAH2 enzyme inhibitors, primary screen, biochemical, fluorescence polarization, human; inhibition, % at 3.39 µM; Platelet-activating factor acetylhydrolase 2, cytoplasmic (Homo sapiens), Q99487; recombinant PAFAH2, FP-rhodamine activity probe; hit rate 0.99% among 340,000;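 active means inhibition above the mean over all tested compounds plus 3 SD, cut at about 30% in these data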;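 further: inhibitors block probe labeling of enzyme so polarization drops; 0% = enzyme with DMSO and 100% = wells lacking PAFAH2 protein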
PAFAH1B3 FP inh – PAFAH1B3 enzyme inhibitors, primary screen, biochemical, fluorescence polarization, human. inhibition, % at 3.39 µM. recombinant PAFAH1B3, FP-rhodamine probe. Platelet-activating factor acetylhydrolase IB subunit alpha1 (Homo sapiens), Q15102. hit rate 0.28% among 340,000. AID 492972, 2010;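 active means inhibition above the screen-wide average of all tested compounds plus 3 SD, cut at about 25% in these data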;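 further: 0% = enzyme with DMSO only and 100% = wells lacking PAFAH1B3 protein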
TDP2 absorb – human TDP2 enzyme inhibitors, primary screen, biochemical, epi absorbance, recombinant enzyme. T5PNP hydrolysis, p-nitrophenol absorbance 415 nm. inhibition, % at 12.8 µM. hit rate 0.34% among 370,000;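 active means inhibition above the mean of all tested compounds plus 3 SD, set per campaign, cut at about 25% in these data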;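 further: 0% = DMSO with enzyme and 100% = buffer with substrate but no TDP2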
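Test system: human TDP2 enzyme; Input: 120 nM TDP2 per well; Buffer or medium: Mg2+-containing Tris-HCl buffer, pH 7.5; Reagent: 5 mM T5PNP; Dosing: 12.8 µM single point, 1% DMSO; Incubation: reaction 2 h, 37 °C; Detection: p-Nitrophenol epi absorbance; Read-out: % inhibition relative to enzyme-containing and enzyme-free wells; Replicates: single well per compound.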
Apaf-1 inh – inhibitors of human Apaf-1 apoptosome, primary screen, biochemical, DEVD-Rh110 fluorescence, uHTS. reconstituted apoptosome caspase-3 activity. AID 489030, 2010. Apoptotic protease-activating factor 1 (Homo sapiens), O14727. hit rate 0.71% among 330,000. inhibition, % at 20 µM; active means inhibition of at least 40% at 20 µM;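 further: plate controls were DMSO wells for no effect and DEVD-CHO caspase inhibitor wells for full effect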
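Material: reconstituted apoptosome with Apaf-1, cytochrome c, caspase-9, procaspase-3, dATP; medium: pH 7.5 Hepes buffer with CHAPS, BSA, DTT; also added: cytochrome c and DEVD-Rh110 substrate; timing: 30 min plus 50 min, RT; signal: Rh110 fluorescence intensity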
PAFAH1B2 inh – PAFAH1B2 enzyme inhibitors, primary screen, biochemical, fluorescence polarization, human. recombinant PAFAH1B2, FP-rhodamine activity probe. inhibition, % at 3.39 µM. hit rate 1.2% among 340,000. AID 492953, 2010;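 active means inhibition above the mean of all tested compounds plus 3 SD, cut at about 24% in these data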;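 further: 0% = enzyme with DMSO and 100% = wells lacking PAFAH1B2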
TDP2 inh conf – human TDP2 enzyme inhibitors, retest, confirmation, biochemical, epi absorbance, recombinant enzyme; hit rate 22% among 1,100; shares compounds with TDP2 absorb; absorbance read-out; inhibition, % at 12.8 µM; in the data active means inhibition above about 25%;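 further: 0% = vehicle with enzyme and 100% = no enzyme buffer only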
Starred values were filed as active, the others as inactive; . = no result shown.

SMILES	PAFAH2 inh	PAFAH1B3 FP inh	TDP2 absorb	Apaf-1 inh	PAFAH1B2 inh	TDP2 inh conf
COc1cc(OC)cc(C(=O)NCCN2C(=O)C3C4C=CC(C4)C3C2=O)c1 (stereo unspecified)	.	.	5	.	.	.
O=c1cccc(-c2ccccc2)[nH]1	-14	1	4	-4	-2	.
C[n+]1cc(C(O)(c2ccccc2)c2ccccc2)n2ccccc21	.	.	-4	.	.	.
Clc1ccc(-c2csc(NCC3CCCO3)n2)cc1 (stereo unspecified)	.	.	1	.	.	.
O=c1cc(-c2ccccc2)[nH][nH]1	3	4	59*	2	-1	4
COC(=O)[C@]12C[C@H](CC(=O)NCCC(C)C)C(=O)N(Cc3cccc4ccccc34)C1=C[C@H](C(C)C)O[C@@H]2C1CC1	.	.	-3	.	.	.
CCOC(=O)C1CCN(CC(=O)N2C(C)CCCC2C)CC1 (stereo unspecified)	-4	-7	27*	-21	4	1
COCCn1c(N)c(S(=O)(=O)c2cccs2)c2nc3ccccc3nc21	11	48*	57*	5	25*	-6
COc1cccc2sc3ccc(NCCC4CCCN4C)cc3c(=O)c12 (stereo unspecified)	3	2	3	24	6	.
CC(C)OCCCNC(=S)NNC(=O)C(c1ccccc1)c1ccccc1	5	9	1	-2	3	.
Cc1ccc2nc(-c3ccc4c(c3)NC(=O)CO4)cn2c1	-10	0	25*	-4	3	3
CC1CCN(c2ccc(C(=O)O)cc2NS(=O)(=O)c2ccc(C(C)(C)C)cc2)CC1	.	.	-2	.	.	.
Cc1ccc(CN2CCCCC(NC(=O)Cc3cccs3)C2=O)cc1 (stereo unspecified)	.	.	7	.	.	.
Cc1noc(C)c1S(=O)(=O)N1CCCc2nc(-c3ccc(F)cc3)ccc21	.	.	-8	.	.	.
COC[C@@H](OC(C)=O)[C@H]1OCc2ccccc2[C@@H]1/C=C/c1ccccc1	.	.	-1	.	.	.
CN1CCN(S(=O)(=O)c2ccc(NC(=O)c3ccccc3Cl)cc2)CC1	4	-4	0	-8	7	.
COc1cc(CCC(=O)Nc2nccs2)cc(OC)c1OC	-3	9	29*	-2	7	-5
CN1CCN(S(=O)(=O)c2ccc(NC(=O)c3ccccc3F)cc2)CC1	5	2	25*	-5	8	4
CC(CN1CCN(Cc2ccccc2)CC1)c1ccccc1 (stereo unspecified)	4	6	26*	-5	4	10
COc1ccc(CC2=CC(=O)c3ccccc3C2=O)cc1	3	10	53*	50*	8	17
CCOC(=O)C1CCN(c2cc3c(cc2NC(=O)c2ccccc2Br)n(C)c(=O)n3C)CC1	4	3	26*	10	3	0
CNC[C@H]1Oc2ccc(NC(=O)Nc3ccc4c(c3)OCO4)cc2C(=O)N([C@H](C)CO)C[C@@H]1C	-4	13	-9	12	4	.
Cc1noc(N)c1C1(O)C(=O)Nc2c(Cl)cc(Cl)cc21 (stereo unspecified)	-7	-1	23	16	2	.
Cc1cc(Br)cc(C=Nc2ccc(N3CCOCC3)cc2)c1O	1	-1	34*	5	-2	-8
CC1=C(C(=O)OCC(C)C)C2(O)C(=O)c3ccccc3C2(O)N1 (stereo unspecified)	-1	3	47*	24	5	20
COCC(=O)NCc1ccc2c(c1)cc(C)n2C	7	-1	2	8	0	.
CC(NC(=O)C(C)N1CCN(Cc2ccccc2)CC1)c1ccccc1 (stereo unspecified)	6	5	25*	-3	8	-3
CC1=CC2(O)OCCN(CCO)C2=CC1=O (stereo unspecified)	12	16	32*	-17	7	9
CCCCn1[nH]c(-c2ccccc2)cc1=O	2	1	47*	26	5	10
COc1ccc(CNC(=O)c2ccc(CS(=O)(=O)c3ccccc3C)o2)cc1	0	-3	26*	7	0	5

Screening data (PubChem BioAssay)
